The source made the active and inactive calls. No cut-off for these calls is given here.
Columns and labels:
[1] = test system: HeLa; experiment: Cytotoxicity against human HeLa cells measured after 24 hrs by crystal violet staining based assay; type: cell-based
In short: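 HeLa cells seeded at 2.5 x 10⁴ cells/well in DMEM with 2% FBS, 24 h at 37°C, 5% CO₂. Medium replaced with compound, eight serial dilutions in duplicate, 24 h at 37°C. Cells fixed and stained with 0.75% crystal violet in 40% methanol for 10 min. Dye dissolved in 20% acetic acid and read at 540 nm, triplicate means. Untreated cells are the negative control.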

[2] = test system: Trypanosoma cruzi; experiment: Anti-parasitic activity against Trypanosoma cruzi Dm28c epimastigotes in logarithmic phase measured after 24 to 48 hrs by resazurin assay; type: functional
In short: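 Log-phase Dm28c epimastigotes at 1x10⁶ cells/ml in PBS plus 2% (w/v) glucose. Derivatives added at 0.1-100 µM final. Incubation 24-48 h, then viability read by resazurin. DMSO-only wells serve as negative control. Resazurin is also run with compound but no parasites. IC50 is the mean of at least three independent experiments, reproducible within ±10%.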

[3] = Selectivity index, ratio of EC50 for cytotoxicity against human HeLa cells to IC50 for anti-parasitic activity against Trypanosoma cruzi Dm28c epimastigotes; type: toxicity, cell-based; details: read-out: Selectivity Index
In short: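 HeLa crystal violet EC50 (24 h) divided by epimastigote IC50 (resazurin, 48 h growth).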

[4] = target: Trypanothione reductase (Trypanosoma cruzi, UniProt P28593); experiment: Uncompetitive inhibition of Trypanosoma cruzi trypanothione reductase using […] as substrate at pH 7.5 in presence of NADPH by photometric method
In short: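 Reactions started with NADPH; compound-free reactions serve as control. Initial rates were plotted against TS₂ concentration and Ki was taken as the mean of at least three independent data sets, within ±10%.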

[5] = target: Trypanothione reductase (Trypanosoma cruzi) (UniProt P28593); experiment: Inhibition of Trypanosoma cruzi trypanothione reductase at 100 uM using […] as substrate at pH 7.5 in presence of NADPH by photometric method; details: TDE = time-dependent effect
[6] = test system: Trypanosoma cruzi; experiment: Anti-parasitic activity against Trypanosoma cruzi Dm28c epimastigotes in logarithmic phase assessed as morphological changes at 30 uM measured after 48 hrs by resazurin assay; type: functional
[7] = test system: Trypanosoma cruzi; experiment: Potency index, ratio of nifurtimox IC50 to test compound IC50 for Trypanosoma cruzi Dm28c epimastigotes in logarithmic phase; type: functional

Sequence of Trypanothione reductase (P28593 whole entry): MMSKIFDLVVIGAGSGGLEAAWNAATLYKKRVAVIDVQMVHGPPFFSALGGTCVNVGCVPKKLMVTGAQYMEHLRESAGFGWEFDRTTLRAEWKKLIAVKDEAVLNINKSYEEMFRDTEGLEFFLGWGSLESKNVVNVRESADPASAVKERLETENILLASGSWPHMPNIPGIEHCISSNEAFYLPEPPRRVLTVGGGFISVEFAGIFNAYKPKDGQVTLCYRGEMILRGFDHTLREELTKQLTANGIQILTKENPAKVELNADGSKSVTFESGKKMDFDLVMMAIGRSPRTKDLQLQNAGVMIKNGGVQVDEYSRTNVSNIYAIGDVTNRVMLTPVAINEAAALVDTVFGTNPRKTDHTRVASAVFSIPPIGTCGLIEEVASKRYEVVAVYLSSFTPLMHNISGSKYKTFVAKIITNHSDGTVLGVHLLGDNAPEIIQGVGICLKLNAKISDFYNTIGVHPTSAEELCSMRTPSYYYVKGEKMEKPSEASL
Sequence of Trypanothione reductase (Trypanosoma cruzi) (P28593 whole entry, looked up): as the sequence (P28593 whole entry) above

| SMILES | EC50 [1] [µM] | IC50 [2] [µM] | selectivity ratio [3] | Ki [4] [µM] | inhibition [5] | Activity [6] | Ratio IC50 [7] |
| --- | --- | --- | --- | --- | --- | --- | --- |
| CCN(CC)CCCNC(=O)c1ccc([N+](=O)[O-])o1 | 100 | 25 | 4 | 128 |  |  |  |
| O=C(c1ccc([N+](=O)[O-])o1)N1CCCC1 |  | 64 |  | 187 |  |  |  |
| O=C(NCc1ccccc1)c1ccc([N+](=O)[O-])o1 | 123 | 15 | 8.2 | 61 | Tde |  |  |
| CC(C)(C)NC(=O)c1ccc([N+](=O)[O-])o1 |  | 35 |  | 313 |  |  |  |
| CC(C)NC(=O)c1ccc([N+](=O)[O-])o1 | 211 | 18 | 11.7 | 414 |  |  |  |
| CC1CS(=O)(=O)CCN1/N=C/c1ccc([N+](=O)[O-])o1 (configuration not stated) [NIFURTIMOX] | 272 | 4 | 68 | 245 |  |  |  |
| CCCN(CCC)C(=O)c1ccc([N+](=O)[O-])o1 |  | 19.6 |  | 183 |  |  |  |
| CCCCNC(=O)c1ccc([N+](=O)[O-])o1 | 152 | 26 | 5.8 | 315 |  |  |  |
| O=C(c1ccc([N+](=O)[O-])o1)N1CCCCC1 |  | 103 |  | 282 |  |  |  |
| CCC(C)NC(=O)c1ccc([N+](=O)[O-])o1 (configuration not stated) | 165 | 23 | 7.2 | 1180 |  |  |  |
| O=C(O)c1ccc([N+](=O)[O-])o1 |  |  |  |  | Tde | inactive |  |
| CCCNC(=O)c1ccc([N+](=O)[O-])o1 | 150 | 17 | 8.8 | 336 |  |  |  |
| O=C(c1ccc([N+](=O)[O-])o1)N(Cc1ccccc1)Cc1ccccc1 | 78 | 1.1 | 70.1 | 68 | Tde |  | 4 |
| CN(C)CCNC(=O)c1ccc([N+](=O)[O-])o1 |  | 36 |  | 136 |  |  |  |
| CN(C)CCCNC(=O)c1ccc([N+](=O)[O-])o1 | 74 | 19 | 3.9 | 118 | Tde |  |  |

— ChEMBL document CHEMBL4041512, “Rational design of nitrofuran derivatives: Synthesis and valuation as inhibitors of Trypanosoma cruzi trypanothione reductase” (Eur J Med Chem, 2017)
